Bioassay records: PubChem, The Scripps Research Institute Molecular Screening Center
An excerpt weighted towards active compounds, which were near 4.6% of everything screened.
GPR7 antag – human neuropeptides B/W receptor 1 antagonism. P48145. GPR7-expressing cells, fluorescence antagonist assay. inhibition, % at 4.4 µM. actives 1.1% (n = 290,000); in the data active = inhibition above about 16%, passing the limit was not always enough;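 note: cells stimulated with the agonist NPW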
Target sequence (P48145 whole entry, looked up): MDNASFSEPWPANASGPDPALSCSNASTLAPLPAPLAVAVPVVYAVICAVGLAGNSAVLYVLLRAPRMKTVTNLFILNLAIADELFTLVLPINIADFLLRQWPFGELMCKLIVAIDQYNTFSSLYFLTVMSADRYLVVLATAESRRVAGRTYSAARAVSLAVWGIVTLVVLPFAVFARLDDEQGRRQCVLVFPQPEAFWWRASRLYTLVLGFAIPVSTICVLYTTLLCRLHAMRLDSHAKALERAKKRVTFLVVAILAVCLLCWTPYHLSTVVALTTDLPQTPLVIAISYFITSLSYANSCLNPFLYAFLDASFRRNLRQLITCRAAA
OX1R antag-1 – human HCRTR1 antagonism. actives 0.43% (n = 330,000). CHO/OX1R cells, Fluo-8 calcium fluorescence, orexin A. O43613. inhibition, % at 5 µM;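 active = inhibition above its plate's threshold, mean inhibition of all tested compounds on the plate plus 3 SD, cut at about 37% in these data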
Target sequence (O43613 whole entry, looked up): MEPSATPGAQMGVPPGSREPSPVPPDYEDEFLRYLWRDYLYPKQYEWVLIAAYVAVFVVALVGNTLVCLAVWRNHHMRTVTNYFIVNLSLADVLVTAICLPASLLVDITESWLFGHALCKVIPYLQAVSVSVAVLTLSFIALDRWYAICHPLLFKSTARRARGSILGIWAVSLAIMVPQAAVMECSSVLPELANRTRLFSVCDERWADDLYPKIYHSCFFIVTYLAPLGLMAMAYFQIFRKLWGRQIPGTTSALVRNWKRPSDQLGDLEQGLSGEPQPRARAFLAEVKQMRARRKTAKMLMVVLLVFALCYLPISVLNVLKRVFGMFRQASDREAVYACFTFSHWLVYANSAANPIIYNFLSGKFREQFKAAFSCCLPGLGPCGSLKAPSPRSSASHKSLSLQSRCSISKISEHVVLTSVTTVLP
TAAR1 antagonist – antagonists of human TAAR1. AID 624466. actives 1.5% (n = 360,000). Q96RJ0. inhibition, % at 3 µM. CHO RD-HGA16 TAAR1, Fluo-8 calcium fluorescence, antagonist;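 active = inhibition above a per-plate cutoff, the mean inhibition of test compounds on that plate plus 3 SD, cut at about 49% in these data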
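System: RD-HGA16 CHO cells with stable hTAAR1 and Gα16 | Probe or stimulus: EC80 β-phenethylamine stimulus | Dosing: 3 µM, single point | Times: Dye loading 75 min at 37 °C, then 30 min room temperature | Measured by: Fluo-8 calcium-sensitive fluorescence | Read-out basis: % inhibition of agonist calcium response | Replicates: n of 1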
CHO parental Ca – counter-screen for OX1R antagonists: effect in parental CHO cells; parental CHO-K1, ATP-induced calcium, Fluo-8 fluorescence; inhibition, % at 5.6 µM; actives 0.63% (n = 330,000); AID 463079;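 active = inhibition above that plate's mean sample inhibition plus 3 SD, cut at about 26% in these data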
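Assay system – parental CHO cells · Reagent – ATP stimulus · Detection – intracellular calcium via Fluo-8 no-wash fluorescent dye · Evaluation – percent inhibition of ATP-evoked calcium rise, normalized to controls · Controls – ATP wells versus no-ATP DMSO wells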
TAAR1 agonist – human TAAR1 agonism. Q96RJ0. CHO RD-HGA16 TAAR1, Fluo-8 calcium fluorescence; vehicle wells 0%, saturating PEA agonist 100%. activation, % at 3 µM. actives 0.99% (n = 360,000);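 active = activation above the mean activation of all test compounds in the run plus 3 SD, cut at about 38% in these data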
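Signal – calcium-sensitive Fluo-8 signal, excitation 470-495, emission 515-575 nm · System – RD-HGA16 (CHO) cells co-expressing Gα16 and hTAAR1 · Incubation – 17-24 h seeding, 75 min 37 °C dye, 30 min RT · Compound dosing – 3 µM single concentration · Repeats – no replicates (n 1)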
OX1R antag-2 – OX1R (human) antagonism | O43613 | OX1R-expressing cells, FRET antagonist read-out | inhibition, % at 6.6 µM | actives 1.8% (n = 330,000) | AID 485270; in the data active = inhibition mostly above about 38%, no sharp cut-off; inactive = mostly below about 40%
GPR7 antag conf – confirmation of human GPR7 antagonists. inhibition, % at 4.4 µM. GPR7-expressing cells, calcium fluorescence antagonist mode. shares compounds with GPR7 antag. actives 52% (n = 2,400); in the data active = inhibition above about 24%;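 note: stimulated with the GPR7 agonist NPW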
MCHR1 antagonist – antagonizes human MCHR1, a GPR7 antagonist counter-screen; shares compounds with GPR7 antag; MCHR1-expressing cells, fluorescence antagonist assay; inhibition, % at 4.4 µM; actives 62% (n = 2,400); AID 2148; in the data active = inhibition above about 22%
Large screens that a line does not name were inactive (follow-up assays come after a bar, where shown).

O=C(O)C1CCCCN1S(=O)(=O)c1cccc2nsnc12 (centres undefined)	none (no result: TAAR1 antagonist, TAAR1 agonist)
COc1ccc(NC(=S)N(Cc2ccc(C)cc2)Cc2ccccn2)cc1	GPR7 antag 25.0 | GPR7 antag conf inactive | MCHR1 antagonist inactive
c1ccc(-c2csc(Nc3cccnc3)n2)nc1	none
O=C(CSc1ncnc2scc(-c3ccccc3)c12)N1CCN(c2ccccc2F)CC1	GPR7 antag 26.7 | GPR7 antag conf 25.2 | MCHR1 antagonist 33.6
O=C(O)c1ccc(CNS(=O)(=O)c2ccc3ccccc3c2)cc1	GPR7 antag 22.7 | GPR7 antag conf inactive | MCHR1 antagonist inactive
COc1ccc(C(C(=O)NC2CCCCC2)N(C(=O)c2ccco2)c2ccccc2OC)cc1 (centres undefined)	GPR7 antag 28.6 | GPR7 antag conf inactive | MCHR1 antagonist inactive
CC(C)(C)N=C1C([N+](=O)[O-])=CC=C2C1=NC1(CCCCC1)N2O	none
O=C1CN(S(=O)(=O)c2ccc(F)cc2)CC(=O)N1CCc1ccccc1	none (no result: OX1R antag-1, TAAR1 antagonist, CHO parental Ca, TAAR1 agonist, OX1R antag-2)
c1ccc(CCNc2ccnc3cc4ccccc4cc23)cc1	GPR7 antag 37 (no result: OX1R antag-1, CHO parental Ca, OX1R antag-2) | GPR7 antag conf 45 | MCHR1 antagonist 75
CC(=O)Nc1ccc(S(=O)(=O)NCCc2ccc(F)cc2)cc1	none
O=C(NCCc1ccccc1)C1CCN(C(=O)N2CCOc3ccccc32)CC1	none
Cc1ccc(C(O)(C(=O)NN(C(=O)c2ccccc2)c2ccccc2)c2ccc(C)cc2)cc1	GPR7 antag 36 | GPR7 antag conf 39 | MCHR1 antagonist 23
COCCNC(=O)CN(c1cc(Cl)ccc1OC)S(=O)(=O)c1ccc(C)c([N+](=O)[O-])c1	none
C=CCc1cc(/C=C/c2nc(O)c([N+](=O)[O-])c(=O)[nH]2)cc(OC)c1O	none
COc1ccc(S(=O)(=O)N2CCN(c3ccccn3)CC2)cc1[N+](=O)[O-]	none
CC1CC(C)CN(CCCNC(=O)c2ccc3c(c2)N(Cc2ccccc2)C(=O)c2ccccc2S3=O)C1 (centres undefined)	GPR7 antag 35 | GPR7 antag conf inactive | MCHR1 antagonist inactive
O=C(NC1CCCCCCC1)C1c2ccccc2C(=O)N1Cc1ccco1 (centres undefined)	GPR7 antag 39.4 | GPR7 antag conf 25.3 | MCHR1 antagonist inactive
O=C(NCc1ccncc1)Nc1ccc(F)cc1	GPR7 antag 31.2 | GPR7 antag conf inactive | MCHR1 antagonist inactive
NS(=O)(=O)c1ccc(CCNC(=O)c2ccncc2)cc1	none
COc1ccc(-c2cn(Cc3ccc4c(c3)C(=O)c3ccccc3C4=O)nn2)cc1	none
COC(=O)C1CCCCN1C(=O)c1ccc2oc(C(C)C)nc2c1 (centres undefined)	GPR7 antag 25.8 | GPR7 antag conf inactive | MCHR1 antagonist inactive
O=C(COc1ccc(Cl)cc1)Nc1ccc(Cc2ccncc2)cc1	GPR7 antag 28 | GPR7 antag conf 32 | MCHR1 antagonist 49
CC(C)(C)OC(=O)NCCCC[C@H](NC(=O)c1nc[nH]c1C(=O)N1CCN(c2ccccc2)CC1)C(=O)OC(C)(C)C	none (no result: GPR7 antag)
COc1ccc(Cn2nnnc2CN2CCC(c3nc4ccccc4s3)CC2)cc1	GPR7 antag 29.4 | GPR7 antag conf 35.5 | MCHR1 antagonist 63.9
COc1ccccc1NC(=O)c1oc2ccccc2c1C	none (no result: GPR7 antag, OX1R antag-1, CHO parental Ca, OX1R antag-2)
COc1cc(Cl)ccc1OCc1cc(C(=O)N2C[C@H]3CC[C@H]2C3)no1	none
COc1ccc(NC(=S)N(CCc2ccc(OC)c(OC)c2)Cc2ccccn2)cc1	none
O=C(C1COc2ccccc2O1)N1CCc2ccccc2C1 (centres undefined)	GPR7 antag 21 | GPR7 antag conf inactive | MCHR1 antagonist 35
Nc1nc2c(ncn2[C@@H]2O[C@H](C(=O)N[C@H](Cc3ccccc3)C(=O)O)[C@@H](O)[C@H]2O)c(=O)[nH]1	none (no result: GPR7 antag, OX1R antag-1, CHO parental Ca, OX1R antag-2)
CCCCCCCC1CC(CSc2ncn[nH]2)OC1=O (centres undefined)	GPR7 antag 21 | GPR7 antag conf 38 | MCHR1 antagonist 38
CCN(CC(=O)NC)S(=O)(=O)c1ccc(C)cc1	none
O=C(NCCSc1c[nH]c2ccccc12)c1c(F)cccc1F	GPR7 antag 22.7 | GPR7 antag conf 33.1 | MCHR1 antagonist 32.7
COC(=O)CC(c1ccccc1F)N1Cc2ccccc2C1=O (centres undefined)	none
CC(=O)N1c2ccc(S(=O)(=O)N3CCC(C(=O)Nc4cccc(Cl)c4)CC3)cc2CC1C (centres undefined)	GPR7 antag 31.2 | GPR7 antag conf inactive | MCHR1 antagonist 47.1
COc1ccc(Cl)cc1-n1c(=S)sc2c(=O)[nH]c(SCC(=O)NCC3CCCO3)nc21 (centres undefined)	none
CC1CC(C)CN(C(=O)c2cc(-c3ccncc3)nc3ccccc23)C1 (centres undefined)	none (no result: GPR7 antag)
O=C(CCN1C(=O)/C(=C\c2ccccc2F)SC1=S)N1CCOCC1	none (no result: GPR7 antag, OX1R antag-1, CHO parental Ca, OX1R antag-2)
CCCN1C(=O)c2[nH]nc(-c3ccccc3)c2C1c1ccc(Br)cc1 (centres undefined)	none (no result: GPR7 antag, OX1R antag-1, CHO parental Ca, OX1R antag-2)
O=C(c1nn2c(C(F)(F)F)cc(-c3ccc(F)cc3)nc2c1Cl)N1CCOCC1	none
COc1ccc(-c2cc(=O)n(CCC#N)[nH]2)cc1	none
O=C1NC[C@H](Cc2ccc(O)cc2)N(C[C@@H]2CCCN2C[C@H](Cc2ccccc2)N2C[C@H](Cc3ccc(O)cc3)N(CC3CCCCCC3)C(=O)C2=O)C1=O	none (no result: GPR7 antag, OX1R antag-1, CHO parental Ca, OX1R antag-2)
CC1CCCC(NC(=O)CNC(=S)N(Cc2ccccc2)Cc2cccs2)C1C (centres undefined)	GPR7 antag 21.6 | GPR7 antag conf 32.0 | MCHR1 antagonist 24.1
COc1ccc(NC(=O)COC(=O)c2c3c(nc4ccccc24)CCCC3)cc1Cl	GPR7 antag 32, TAAR1 antagonist 67, OX1R antag-2 75 | GPR7 antag conf 35 | MCHR1 antagonist 73
COc1cccc2cc(-c3cn4cccc(C)c4n3)c(=O)oc12	none
COc1ccc(CNS(=O)(=O)c2csc(C(N)=O)c2)cc1OC	none
